Screening results: PubChem, several laboratories
TbHK1 inh – Trypanosoma brucei hexokinase 1 inhibitors, primary screen, biochemical, G6PDH-coupled NADH absorbance, MLSCN library | hexokinase 1 [Trypanosoma brucei] | recombinant TbHK1, G6PDH-coupled NADH A340 | inhibition, % at 10 µM | actives 0.11% (n = 220,000) | AID 1430, 2008;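 active = inhibition of 50% or more in the single-dose primary screen; inactive = inhibition below 50%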
Diaphorase inh – diaphorase inhibitors and chemical oxidizers, primary screen, counter-screen for diaphorase-coupled primary assays, biochemical, uHTS, resorufin fluorescence | diaphorase resazurin-to-resorufin fluorescence, NADH, 16 min; bacterial (C. kluyveri) enzyme, not human | inhibition, % at 20 µM | actives 0.69% (n = 190,000) | AID 1217, 2008;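 active = primary screen inhibition at 20 µM above a set limit, cut at about 50% in these data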;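 note: plate controls were DMSO with full reaction for no effect and wells lacking NADH for full effect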
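System: Diaphorase enzyme from Clostridium kluyveri | Amount: Enzyme working solution with 0.14 U/mL diaphorase | Benchmarks: No-NADH positive control and DMSO neutral control | Signal: Fluorescence of resorufin formed from resazurin, Ex 544/Em 590 nm | Schedule: 16-min room-temperature incubation before reading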
G6PDH counter – L. mesenteroides G6PDH inhibitors, counter-screen for G6PDH-coupled screening assays, biochemical, Leuconostoc mesenteroides enzyme; actives 0.12% (n = 200,000); glucose-6-phosphate dehydrogenase [Leuconostoc mesenteroides]; Purified L. mesenteroides G6PDH, diaphorase/resazurin coupled fluorescence, 45 min; AID 1020, 2008; inhibition, % at 5 µM; in the data active = inhibition above about 50%
PMI act satM6P – human PMI activators, high substrate, primary screen, biochemical, fluorescence intensity, near-saturating mannose 6-phosphate. Mannose-6-phosphate isomerase (Homo sapiens), P34949. coupled PMI enzyme assay, resazurin fluorescence, 20 min; hits give high values; 1 = untreated enzyme, 0 = substrate-free blank. activation factor at 20 µM. actives 0.34% (n = 190,000). AID 1216, 2008;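 active = activation factor of 2 or more at 20 µM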
Target sequence (P34949 whole entry, looked up): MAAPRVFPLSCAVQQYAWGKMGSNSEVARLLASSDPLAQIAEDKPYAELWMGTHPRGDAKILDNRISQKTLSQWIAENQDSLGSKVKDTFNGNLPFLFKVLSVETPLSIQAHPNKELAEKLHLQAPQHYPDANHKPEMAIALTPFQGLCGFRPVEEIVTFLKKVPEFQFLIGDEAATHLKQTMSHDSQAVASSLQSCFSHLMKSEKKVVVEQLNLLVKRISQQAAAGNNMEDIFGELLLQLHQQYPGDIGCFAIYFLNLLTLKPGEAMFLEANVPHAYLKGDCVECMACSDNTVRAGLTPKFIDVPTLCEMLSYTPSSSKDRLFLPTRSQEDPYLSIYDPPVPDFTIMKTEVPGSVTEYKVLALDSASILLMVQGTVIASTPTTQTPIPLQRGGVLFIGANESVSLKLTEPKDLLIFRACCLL
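Technique: Diaphorase-driven resazurin-to-resorufin fluorescence, excitation 544, emission 590 nm | Assay system: Human PMI in coupled enzyme assay | Times: Enzyme reaction with compound 20 min at room temperature | Medium: HEPES-buffered pH 7.4 with magnesium and detergent | Reagent: Mannose-6-phosphate 1.0 mM (near-saturating) plus 0.22 mM NADP+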
Diaphorase act – compounds boosting diaphorase resazurin reduction – biochemical, uHTS, resorufin fluorescence, counter-screen for diaphorase-coupled primary assays, primary screen; Diaphorase/resazurin coupled assay, 16 min; hits give high values; 1 = vehicle wells, 0 = NADH-free wells; activation factor at 20 µM; actives 0.005% (n = 190,000);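 active = diaphorase activity raised at least twofold by the compound at 20 µM; inactive = activation factor below 2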
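System – purified diaphorase enzyme from Clostridium kluyveri · Input – enzyme 0.07 U/mL final · Also added – final NADH 0.114 mM, resazurin 0.1 mM · Measured by – fluorescence of resorufin, 544 nm excitation, 590 nm emission · Timing – 16 min enzyme reaction, ambient temperature · Measure – resorufin increase flagging diaphorase activators or reducers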
PMI activator – activators of human PMI, primary screen, biochemical, fluorescence intensity, near-Km mannose 6-phosphate; purified human PMI, coupled resazurin fluorescence, 20 min; hits give high values; 1 = vehicle control, 0 substrate-free wells; activation factor at 20 µM; actives 0.005% (n = 190,000); AID 1214, 2008;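 active = activation factor of 2 or more at 20 µM, relative to plate controls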
* = called active by the depositor. Only some compounds are listed: those with a hit (about 1.1% of all), similar ones and a draw of the others.

Results for COc1ncnc2c1oc1nc(C(C)C)c3c(c12)CC(C)(C)OC3 ?
TbHK1 inh: -7.7; Diaphorase inh: 88.5*; G6PDH counter: 6.5; PMI act satM6P: 1; Diaphorase act: 0.1; PMI activator: 0.9

How did CC(C)n1c(SCC(=O)N2c3ccccc3Sc3ccccc32)nc2c1c(=O)n(C)c(=O)n2C do in these assays?
TbHK1 inh: -7.0; Diaphorase inh: 76.1*; G6PDH counter: 5.8; PMI act satM6P: 0.9; Diaphorase act: 0.2; PMI activator: 1

How did CC(Sc1ccc2nnc(-c3ccc(F)cc3)n2n1)C(=O)O (configuration not stated) do in these assays?
TbHK1 inh: -3.1; Diaphorase inh: 47.0; G6PDH counter: 0.5; PMI act satM6P: 2.2*; Diaphorase act: 0.5; PMI activator: 1.3

What do the screens show for `COc1ccc2[nH]c3c(=O)n(CCCCC(=O)NCCC(C)C)c(=S)[nH]c3c2c1`?
TbHK1 inh: -7.0; Diaphorase inh: -4.1; G6PDH counter: -0.7; PMI act satM6P: 1.1; Diaphorase act: 1; PMI activator: 1.2

What do the screens show for `Cc1ccc(S(=O)(=O)N(C)C)cc1NC(=S)N1CCN(Cc2ccc3c(c2)OCO3)CC1`?
TbHK1 inh: -5.2; Diaphorase inh: 14.5; G6PDH counter: 2.6; PMI act satM6P: 0.9; Diaphorase act: 0.9; PMI activator: 1

What do the screens show for `COc1ccc(/C(C)=N/Nc2ccc(C(=O)O)cc2)cc1OC`?
TbHK1 inh: -45.0; Diaphorase inh: 4.9; G6PDH counter: 11.4; PMI act satM6P: 2.5*; Diaphorase act: 1; PMI activator: 1.8

What do the screens show for `Cc1onc(-c2ccccc2)c1C(=O)NNC(=S)NC(=O)c1ccc2c(c1)OCO2`?
TbHK1 inh: -10.7

Results for COc1ccccc1C(=O)NCCc1c(C)[nH]c2c(C)ccc(F)c12 ?
TbHK1 inh: -10.6; Diaphorase inh: 4.0; G6PDH counter: -1.1; PMI act satM6P: 1; Diaphorase act: 1; PMI activator: 1

How did COC(=O)CC1Sc2ccccc2NC1=O (configuration not stated) do in these assays?
TbHK1 inh: 0.3; Diaphorase inh: 10.4; G6PDH counter: 4.2; PMI act satM6P: 1; Diaphorase act: 0.9; PMI activator: 0.9

What do the screens show for `CC1CCCC(CC(=O)O)(CC(=O)O)C1` (configuration not stated)?
TbHK1 inh: 5.3

What do the screens show for `COc1ccc(N2CCN(C(=O)Cn3c(=O)[nH]c4ccccc4c3=O)CC2)cc1`?
TbHK1 inh: -3.0; Diaphorase inh: -5.6; G6PDH counter: -3.1; PMI act satM6P: 1; Diaphorase act: 1.1; PMI activator: 1.1

How did CCNc1ccc(Br)cc(C(=O)/C=C/c2ccc3c(c2)OCO3)c1=O do in these assays?
TbHK1 inh: -9.4; Diaphorase inh: 58.7*; G6PDH counter: 37.5; PMI act satM6P: 1; Diaphorase act: 0.4; PMI activator: 0.8

Results for COc1ccc(N(CC(=O)Nc2ccccc2C(N)=O)S(=O)(=O)c2ccc(C)c([N+](=O)[O-])c2)cc1 ?
TbHK1 inh: 0.3; Diaphorase inh: 24.5; G6PDH counter: 8.2; PMI act satM6P: 0.9; Diaphorase act: 0.8; PMI activator: 0.9

What do the screens show for `NCCc1ccc(O)c(O)c1`?
TbHK1 inh: 1.0; Diaphorase inh: 54.4*; G6PDH counter: 47.2; PMI act satM6P: 0.6; Diaphorase act: 0.5; PMI activator: 0.4

What do the screens show for `S=C1NC2(CCCC2)Nc2ccccc21`?
TbHK1 inh: -5.1; Diaphorase inh: 6.3; G6PDH counter: 11.0; PMI act satM6P: 2.3*; Diaphorase act: 0.9; PMI activator: 1.7

What do the screens show for `O=C(Nc1ccc(F)cc1F)Nc1ccc(F)cc1F`?
TbHK1 inh: 5.0; Diaphorase inh: 2.6; G6PDH counter: 6.3; PMI act satM6P: 1; Diaphorase act: 1; PMI activator: 1

Results for Cc1cc(=O)[nH]n(CCO)c1=O ?
TbHK1 inh: -17.6

How did O=C(NC1CCCCC1)Oc1ccccc1 do in these assays?
TbHK1 inh: -0.8

What do the screens show for `Cc1ccc(C(=O)NS(=O)(=O)c2ccc(N=NN(C)C)cc2)cc1`?
TbHK1 inh: -18.6; Diaphorase inh: -10.2; G6PDH counter: 13.5; PMI act satM6P: 2*; Diaphorase act: 1.1; PMI activator: 1.6

What do the screens show for `COc1ccc(-c2csc(NC(=O)/C(N=Nc3ccccc3)=C(\C)O)n2)cc1`?
TbHK1 inh: -13.7; G6PDH counter: 6.5

What do the screens show for `O=C(NCCCN1CCOCC1)c1cccc(S(=O)(=O)Nc2cc(Cl)ccc2Cl)c1`?
TbHK1 inh: -0.8; Diaphorase inh: 12.7; G6PDH counter: 5.1; PMI act satM6P: 1; Diaphorase act: 0.9; PMI activator: 1.1

Results for Cc1[nH]c(=O)c(C#N)c2c1CCCC2 ?
TbHK1 inh: -24.3; Diaphorase inh: 7.1; G6PDH counter: 2.1; PMI act satM6P: 0.9; Diaphorase act: 0.9; PMI activator: 0.9

How did CN(Cc1ccccc1)CC(O)COc1ccc(CNCc2ccc(Cl)s2)cc1 (configuration not stated) do in these assays?
TbHK1 inh: 10.5; Diaphorase inh: 0.1; G6PDH counter: -1.2; PMI act satM6P: 1; Diaphorase act: 1; PMI activator: 0.9

What do the screens show for `COc1ccc(-n2nnnc2SCC(=O)c2cccc(OC)c2)cc1`?
TbHK1 inh: 6.2; Diaphorase inh: 10.9; G6PDH counter: -2.0; PMI act satM6P: 1; Diaphorase act: 0.9; PMI activator: 0.9

Results for O=C(CCCCCNc1nc(=S)[nH]c2ccccc12)N1CCN(c2ccccn2)CC1 ?
TbHK1 inh: -2.0; Diaphorase inh: 51.9*; G6PDH counter: 2.0; PMI act satM6P: 0.9; Diaphorase act: 0.5; PMI activator: 0.9

What do the screens show for `CCCC1=[N+](CC(=O)c2ccc(Br)cc2)CCn2cccc21`?
TbHK1 inh: -70.1

Results for NNC(=O)c1cc(O)c(O)c(O)c1 ?
TbHK1 inh: 17.4; Diaphorase inh: 64.9*; G6PDH counter: 9.2; PMI act satM6P: 0.8; Diaphorase act: 0.4; PMI activator: 0.5

How did CCCCn1c(=O)[nH]c2nc3cc(N)ccc3nc2c1=O do in these assays?
TbHK1 inh: 3.2; Diaphorase inh: 66.6*; G6PDH counter: 16.8; PMI act satM6P: 0.5; Diaphorase act: 0.3; PMI activator: 0.6

Results for C/C(=N\Nc1ccc(F)cc1F)c1ccc(F)cc1 ?
TbHK1 inh: 0.9; Diaphorase inh: 8.9; G6PDH counter: 5.3; PMI act satM6P: 2.4*; Diaphorase act: 0.9; PMI activator: 1.4

Results for CCOC(=O)NC(=O)/C(C#N)=N\Nc1cccc(Cl)c1 ?
TbHK1 inh: -14.7
